The source of these data is ChEMBL document CHEMBL1124149 (1988).

Structures are written as SMILES. Converted amounts (≈) assume the structure as drawn.

Holding throughout (type): functional
The subject of experiment [1] is Cytomegalovirus. As to the kind of experiment: In vitro minimum inhibitory concentration to inhibit CMV (Davis)-induced cytopathogenicity in HEL cells by 50%. The settings on record: Human betaherpesvirus 5. In general terms: Damage to the host cells serves as the signal in cytopathic effect assays.
Another experiment relates to FM3A. As to the kind of experiment: Antitumor activity against murine mammary carcinoma FM3A cells. The settings on record: Mus musculus; read-out: MIC. In short, it runs like this:
(§1)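 Tumor cell proliferation assay. Murine leukemia L1210 and murine mammary carcinoma FM3A cells were grown in culture with the compound. The value is the concentration inhibiting cell proliferation by 50%.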

Experiment [2] concerns Human alphaherpesvirus 2. In words: In vitro minimum inhibitory concentration to inhibit HSV-2 (196)-induced cytopathogenicity in PRK cells by 50%. Put shortly:
(§2)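 Antiviral read-out was virus-induced cytopathogenicity in primary rabbit kidney (PRK) cell cultures. The value is the compound concentration needed to reduce cytopathogenicity by 50%.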

Experiment [3] has as its system Human alphaherpesvirus 2. In words: In vitro minimum inhibitory concentration to inhibit HSV-2 (G)-induced cytopathogenicity in PRK cells by 50%. Put shortly:
as §2

Experiment [4] deals with Human alphaherpesvirus 2. In words: In vitro minimum inhibitory concentration to inhibit HSV-2 (Lyons)-induced cytopathogenicity in PRK cells by 50%. Put shortly:
as §2

Experiment [5] relates to Human alphaherpesvirus 1. As to the kind of experiment: In vitro minimum inhibitory concentration to inhibit HSV-1 (KOS)-induced cytopathogenicity in primary rabbit kidney cells by 50%. Put shortly: as §2
Experiment [6] relates to Human alphaherpesvirus 1. In words: In vitro minimum inhibitory concentration to inhibit HSV-1 (McIntyre)-induced cytopathogenicity in PRK cells by 50%. Put shortly: as §2
For experiment [7], the system named is Human alphaherpesvirus 1. As to the kind of experiment: In vitro minimum inhibitory concentration to inhibit thymidine deficient HSV-1 (B2006)-induced cytopathogenicity in PRK cells by 50%. In short, it runs like this:
as §2

In experiment [8] the test system is Human alphaherpesvirus 1. In words: In vitro minimum inhibitory concentration to inhibit thymidine deficient HSV-1 (VMV 1837)- induced cytopathogenicity in PRK cells by 50%. In short, it runs like this:
as §2

The next experiment has as its system L1210. In words: Antitumor activity against murine leukemia L1210 cells. The settings on record: Mus musculus; read-out: MIC. In short, it runs like this: as §1
Experiment [9] is described as follows: In vitro minimum inhibitory concentration to inhibit […] (incorporation of [methyl-3H]dThd) in PRK cells by 50%.
A further experiment deals with Suid alphaherpesvirus 1. As to the kind of experiment: In vitro minimum inhibitory concentration to inhibit SHV-1-induced cytopathogenicity in PRK cells by 50%. In short, it runs like this: as §2
The subject of experiment [10] is Human alphaherpesvirus 3. In words: In vitro minimum inhibitory concentration to inhibit VZV (Oka)-induced cytopathogenicity in HEL cells by 50%.
Experiment [11] deals with Human alphaherpesvirus 3. As to the kind of experiment: In vitro minimum inhibitory concentration to inhibit VZV (YS)-induced cytopathogenicity in HEL cells by 50%.
Experiment [12] relates to Human alphaherpesvirus 3. In words: In vitro minimum inhibitory concentration to inhibit thymidine deficient VZV (YSR)-induced cytopathogenicity in HEL cells by 50%.
For another experiment, the system named is Equid alphaherpesvirus 1. In words: In vitro minimum inhibitory concentration to inhibit EHV-1-induced cytopathogenicity in PRK cells by 50%. Put shortly: as §2
The test system of experiment [13] is Bovine alphaherpesvirus 1. As to the kind of experiment: In vitro minimum inhibitory concentration to inhibit BHV-1-induced cytopathogenicity in PRK cells by 50%. Put shortly: as §2
Experiment [14] has as its system Cytomegalovirus. As to the kind of experiment: In vitro minimum inhibitory concentration to inhibit CMV (AD-169)-induced cytopathogenicity in HEL cells by 50%. As to conditions: Human betaherpesvirus 5.
For experiment [15], the system named is Human alphaherpesvirus 1. In words: In vitro minimum inhibitory concentration to inhibit HSV-1 (F)-induced cytopathogenicity in primary rabbit kidney cells by 50%. In short, it runs like this:
as §2

With `Cn1c(N)nc2c(ncn2COCCO)c1=O`, the MIC with Cytomegalovirus [1] was above 100 µg/mL; against Human alphaherpesvirus 2 [2] it was 2 µg/mL (≈ 8.36 µM); with Human alphaherpesvirus 2 [3] it was 1 µg/mL (≈ 4.18 µM); in the experiment on Human alphaherpesvirus 2 [4], 2 µg/mL (≈ 8.36 µM); against Human alphaherpesvirus 1 [5] it was 1 µg/mL (≈ 4.18 µM); against Human alphaherpesvirus 1 [6] it was 2 µg/mL (≈ 8.36 µM). For the same molecule, the MIC against Human alphaherpesvirus 1 [7] was 300 µg/mL (≈ 1250 µM); in the experiment with Human alphaherpesvirus 1 [8] it was 300 µg/mL (≈ 1250 µM); in experiment [9] (Oryctolagus cuniculus), above 400 µg/mL; with Suid alphaherpesvirus 1, 70 µg/mL (≈ 293 µM); with Human alphaherpesvirus 3 [10], 20 µg/mL (≈ 83.6 µM); against Human alphaherpesvirus 3 [11] it was 20 µg/mL (≈ 83.6 µM). The MIC with Human alphaherpesvirus 3 [12] was above 100 µg/mL; with Equid alphaherpesvirus 1, 10 µg/mL (≈ 41.8 µM); in [13] it was above 400 µg/mL; in the experiment with Cytomegalovirus [14] it was above 100 µg/mL; against Human alphaherpesvirus 1 [15], 2 µg/mL (≈ 8.36 µM). Besides, the IC50 in the experiment on FM3A and in the experiment on L1210 was above 100 µg/mL each time.

As for `Cc1cn2c([O-])c3c(nc2n1)[n+](COCCO)cn3C`, the MIC is above 100 µg/mL against Cytomegalovirus [1]; 70 µg/mL (≈ 252 µM) in the experiment with Human alphaherpesvirus 2 [2]; 70 µg/mL (≈ 252 µM) against Human alphaherpesvirus 2 [3]; 70 µg/mL (≈ 252 µM) against Human alphaherpesvirus 2 [4]; 70 µg/mL (≈ 252 µM) in the experiment on Human alphaherpesvirus 1 [5]; 70 µg/mL (≈ 252 µM) in the experiment on Human alphaherpesvirus 1 [6]. In addition, the MIC is above 400 µg/mL in the experiment with Human alphaherpesvirus 1 [7]; above 400 µg/mL against Human alphaherpesvirus 1 [8]; above 400 µg/mL in experiment [9] (Oryctolagus cuniculus); above 400 µg/mL in the experiment with Suid alphaherpesvirus 1; above 100 µg/mL against Human alphaherpesvirus 3 [10]; above 100 µg/mL against Human alphaherpesvirus 3 [11]. The MIC was above 100 µg/mL in the experiment with Human alphaherpesvirus 3 [12]; above 400 µg/mL with Equid alphaherpesvirus 1; above 400 µg/mL in experiment [13]; above 100 µg/mL in the experiment with Cytomegalovirus [14]; 70 µg/mL (≈ 252 µM) in the experiment with Human alphaherpesvirus 1 [15]. Moreover, the IC50 in the experiment on FM3A and in the experiment on L1210 was above 100 µg/mL throughout.

As to `Cc1cn2c(O)c3ncn(COCCO)c3nc2n1`, the MIC is above 100 µg/mL against Cytomegalovirus [1]; 0.7 µg/mL (≈ 2.66 µM) in the experiment on Human alphaherpesvirus 2 [2]; 0.7 µg/mL (≈ 2.66 µM) in the experiment on Human alphaherpesvirus 2 [3]; 2 µg/mL (≈ 7.6 µM) against Human alphaherpesvirus 2 [4]; 2 µg/mL (≈ 7.6 µM) against Human alphaherpesvirus 1 [5]; 2 µg/mL (≈ 7.6 µM) in the experiment with Human alphaherpesvirus 1 [6]. The MIC in the experiment on Human alphaherpesvirus 1 [7] was 400 µg/mL (≈ 1520 µM); against Human alphaherpesvirus 1 [8], 400 µg/mL (≈ 1520 µM); in [9] (Oryctolagus cuniculus), 257 µg/mL (≈ 976 µM); in the experiment on Suid alphaherpesvirus 1, above 400 µg/mL; in the experiment on Human alphaherpesvirus 3 [10], 20 µg/mL (≈ 76 µM); in the experiment with Human alphaherpesvirus 3 [11], 20 µg/mL (≈ 76 µM). Further, the MIC in the experiment with Human alphaherpesvirus 3 [12] is above 100 µg/mL; against Equid alphaherpesvirus 1 it was 20 µg/mL (≈ 76 µM); in [13], above 400 µg/mL; with Cytomegalovirus [14], above 100 µg/mL; in the experiment with Human alphaherpesvirus 1 [15], 2 µg/mL (≈ 7.6 µM). Moreover, the IC50 in the experiment with FM3A and with L1210 was above 100 µg/mL in each case.

Regarding `Cc1cn2c(=O)c3ncn(COCCO)c3nc2n1C`, the MIC against Cytomegalovirus [1] is above 100 µg/mL; against Human alphaherpesvirus 2 [2], above 400 µg/mL; against Human alphaherpesvirus 2 [3] it was above 400 µg/mL; in the experiment with Human alphaherpesvirus 2 [4] it was above 400 µg/mL; against Human alphaherpesvirus 1 [5], above 400 µg/mL; against Human alphaherpesvirus 1 [6] it was above 400 µg/mL. Also, the MIC against Human alphaherpesvirus 1 [7] was above 400 µg/mL; against Human alphaherpesvirus 1 [8], above 400 µg/mL; in experiment [9] (Oryctolagus cuniculus), above 4000 µg/mL; against Suid alphaherpesvirus 1, above 400 µg/mL; in the experiment on Human alphaherpesvirus 3 [10], above 100 µg/mL; with Human alphaherpesvirus 3 [11], above 100 µg/mL. Moreover, the MIC was above 100 µg/mL in the experiment with Human alphaherpesvirus 3 [12]; above 400 µg/mL with Equid alphaherpesvirus 1; above 400 µg/mL in experiment [13]; above 100 µg/mL in the experiment with Cytomegalovirus [14]; above 400 µg/mL against Human alphaherpesvirus 1 [15]. Moreover, the IC50 in the experiment on FM3A and in the experiment on L1210 was above 100 µg/mL throughout.

Take `CNc1nc(O)c2ncn(COCCO)c2n1`: the MIC was above 100 µg/mL in the experiment on Cytomegalovirus [1]; above 400 µg/mL against Human alphaherpesvirus 2 [2]; 300 µg/mL (≈ 1250 µM) in the experiment with Human alphaherpesvirus 2 [3]; above 400 µg/mL in the experiment on Human alphaherpesvirus 2 [4]; above 400 µg/mL in the experiment on Human alphaherpesvirus 1 [5]; above 400 µg/mL against Human alphaherpesvirus 1 [6]. Also, the MIC against Human alphaherpesvirus 1 [7] was above 400 µg/mL; in the experiment on Human alphaherpesvirus 1 [8], above 400 µg/mL; in experiment [9] (Oryctolagus cuniculus), above 400 µg/mL; in the experiment on Suid alphaherpesvirus 1, above 400 µg/mL; in the experiment with Human alphaherpesvirus 3 [10], above 100 µg/mL; in the experiment with Human alphaherpesvirus 3 [11], above 100 µg/mL. In addition, the MIC against Human alphaherpesvirus 3 [12] is above 100 µg/mL; in the experiment with Equid alphaherpesvirus 1, above 400 µg/mL; in experiment [13], above 400 µg/mL; in the experiment on Cytomegalovirus [14] it was above 100 µg/mL; against Human alphaherpesvirus 1 [15], above 400 µg/mL. The IC50 with FM3A and in the experiment with L1210 was above 100 µg/mL each time.

As for `Cn1c[n+](COCCO)c2nc(N)nc([O-])c21.O=S(=O)(O)O`, the MIC against Cytomegalovirus [1] is above 100 µg/mL; against Human alphaherpesvirus 2 [2] it was 100 µg/mL; against Human alphaherpesvirus 2 [3] it was 40 µg/mL; in the experiment with Human alphaherpesvirus 2 [4], 100 µg/mL; against Human alphaherpesvirus 1 [5], 70 µg/mL; against Human alphaherpesvirus 1 [6] it was 70 µg/mL. Besides, the MIC with Human alphaherpesvirus 1 [7] is above 400 µg/mL; in the experiment on Human alphaherpesvirus 1 [8], above 400 µg/mL; in [9] (Oryctolagus cuniculus), above 400 µg/mL; in the experiment on Suid alphaherpesvirus 1, above 400 µg/mL; in the experiment on Human alphaherpesvirus 3 [10], above 100 µg/mL; against Human alphaherpesvirus 3 [11] it was above 100 µg/mL. The MIC against Human alphaherpesvirus 3 [12] was above 100 µg/mL; with Equid alphaherpesvirus 1, above 400 µg/mL; in [13], above 400 µg/mL; with Cytomegalovirus [14], above 100 µg/mL; against Human alphaherpesvirus 1 [15], 70 µg/mL. The IC50 with FM3A and with L1210 was above 100 µg/mL each time.

As for `Nc1nc2c(ncn2COCCO)c(=O)[nH]1` [ACYCLOVIR], the MIC against Cytomegalovirus [1] was 20 µg/mL (≈ 88.8 µM); in the experiment on Human alphaherpesvirus 2 [2], 0.07 µg/mL (≈ 0.311 µM); with Human alphaherpesvirus 2 [3], 0.07 µg/mL (≈ 0.311 µM); in the experiment on Human alphaherpesvirus 2 [4] it was 0.2 µg/mL (≈ 0.888 µM); in the experiment with Human alphaherpesvirus 1 [5], 0.2 µg/mL (≈ 0.888 µM); against Human alphaherpesvirus 1 [6], 0.2 µg/mL (≈ 0.888 µM). The MIC in the experiment on Human alphaherpesvirus 1 [7] turned out to be 20 µg/mL (≈ 88.8 µM); in the experiment on Human alphaherpesvirus 1 [8], 20 µg/mL (≈ 88.8 µM); in experiment [9], 8 µg/mL (≈ 35.5 µM); in the experiment with Suid alphaherpesvirus 1, 7 µg/mL (≈ 31.1 µM); against Equid alphaherpesvirus 1 it was 0.2 µg/mL (≈ 0.888 µM); in experiment [13] it was 7 µg/mL (≈ 31.1 µM). Further, the MIC in the experiment with Human alphaherpesvirus 1 [15] is 0.1 µg/mL (≈ 0.444 µM).
